Assay results taken from publication PMC3672268 (Molecular pharmaceutics, 2013).

B1: SCGB3A2: purified recombinant mouse secretoglobin 3A2 protein, given as treatment for PF (protein, UniProt Q920H1 22-91, looked up)
Secretoglobin family 3A …: LLINRLPVVDKLPVPLDDIIPSFDPLKMLLKTLGISVEHLVTGLKKCVDELGPEASEAVKKLLEALSHLV

Key:
Format in all cases: in vivo, C57BL/6N mice
[1] = Body weight in BLM-induced mouse PF model; settings: mice that received BLM, no SCGB3A2 treatment
How it was run: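 C57BL/6N mice (7–8 weeks old, n = 10 per group) received one intratracheal dose of BLM (1.5 units/kg) by intubation, or PBS as control. Body weight was tracked over the 21-day study and expressed relative to the group's average day 0 weight, which was set as 100%.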

Mmp2 mRNA = test: Quantitative RT-PCR of Mmp2 mRNA in lungs of PF model; settings: for increase of Mmp2 mRNA level vs PBS-treated control lungs: qRT-PCR normalised to β-actin, mean ± SD
How it was run: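 Mouse lung Mmp2 mRNA was measured by qRT-PCR (Superscript II RT) with gene-specific Mmp2 and β-actin primers. Cycling was 50 °C for 2 min and 95 °C for 10 min, then 40 cycles of 95 °C for 15 s and 60 °C for 40 s. Values were normalised to β-actin by ΔΔCt, with day-21 PBS lungs set as 1. Samples were taken on days 7/14/21 post-BLM; mean ± SD.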

collagen fibers = test: Masson's trichrome staining of collagen in lung sections; settings: day 21; SCGB3A2 0.25 mg/kg/day i.v. for five days from day 7 after BLM
How it was run: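 Lungs were inflated and fixed in 4% paraformaldehyde, embedded in paraffin, cut into 4-μm whole-lung sections and stained with Masson's trichrome (collagen blue), with H&E alongside. Lungs were collected on day 21.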

MMP-2 [2] = test: Western blot of active MMP-2 protein in lungs; settings: day 21 PF model, SCGB3A2-treated
How it was run: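 Minced lung was lysed in RIPA buffer (Tris, NaCl, SDS, deoxycholate, Triton X-100, EDTA, NaF, orthovanadate) with protease inhibitors. Lysates were reduced, run on 10% SDS-PAGE, transferred to PVDF and blocked in TBS-Tween with 5% milk. Blots were probed with rabbit anti-MMP-2 ([…]) and β-actin, then an HRP secondary, and read by chemiluminescence on film or imager. Lungs were taken on day 21.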

MMP-2 [3] = target: MMP-2 (Mus musculus, UniProt P33434); test: Fluorescence microscopy of cleaved MMP-P12 in lung sections; settings: SCGB3A2-treated lung sections
Sequence of MMP-2 (Mus musculus, UniProt P33434) (P33434 110-662): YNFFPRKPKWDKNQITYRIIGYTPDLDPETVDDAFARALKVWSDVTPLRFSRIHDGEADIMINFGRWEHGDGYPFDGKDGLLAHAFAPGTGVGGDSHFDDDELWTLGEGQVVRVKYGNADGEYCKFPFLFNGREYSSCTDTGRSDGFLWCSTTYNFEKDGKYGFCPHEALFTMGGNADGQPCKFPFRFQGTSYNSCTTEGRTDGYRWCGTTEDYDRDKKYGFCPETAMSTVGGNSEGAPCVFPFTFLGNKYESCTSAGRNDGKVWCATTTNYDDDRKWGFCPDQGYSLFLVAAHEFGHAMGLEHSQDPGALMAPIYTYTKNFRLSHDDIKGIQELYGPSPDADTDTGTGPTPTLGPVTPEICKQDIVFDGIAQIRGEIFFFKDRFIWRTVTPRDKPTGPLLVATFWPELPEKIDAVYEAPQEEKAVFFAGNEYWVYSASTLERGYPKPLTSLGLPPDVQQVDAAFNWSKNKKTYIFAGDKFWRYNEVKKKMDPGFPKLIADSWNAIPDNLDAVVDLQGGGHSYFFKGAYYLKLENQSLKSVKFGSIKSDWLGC
How it was run: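 Fibrotic mouse lungs were frozen, and 10 μm sections were air-dried, fixed in cold acetone for 20 min, air-dried for 30 min at RT and blocked with 10% BSA for 30 min. Sections were incubated with rabbit anti-MMP2 (10 μg/mL) for 60 min at RT in the dark, then Cy3 donkey anti-rabbit, and mounted in DAPI. Cy5.5 from the cleaved probe was viewed directly by epifluorescence at ×400.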

Row | Molecule | body weight loss by day 21 [1] | increase of Mmp2 mRNA level vs PBS-treated control lungs (Mmp2 mRNA; day 7 post-BLM administration) [folds] | increase of Mmp2 mRNA level vs PBS-treated control lungs (Mmp2 mRNA; day 14 post-BLM administration) [folds] | increase of Mmp2 mRNA level vs PBS-treated control lungs (Mmp2 mRNA; day 21 post-BLM administration) [folds] | Mmp2 mRNA expression vs no treatment group (Mmp2 mRNA; day 21 PF model, SCGB3A2-treated, qRT-PCR) | collagen expression in lungs vs BLM only-treated group (collagen fibers) | active MMP-2 protein expression vs no treatment group (MMP-2 [2]) | MMP-P12 cleavage (green) and MMP-2 (red) signals in lung sections (MMP-2 [3])
1 | bleomycin [BLM] | ~ 20% | 4.25±0.84 | 6±1.05 | 9±1.87 |  |  |  | 
2 | B1 |  |  |  |  | decreased | much lower | decreased | weak
